From ChEMBL document CHEMBL3616436, “Synthesis, cytotoxicity and antimicrobial activity of thiourea derivatives incorporating 3-(trifluoromethyl)phenyl moiety” (Eur J Med Chem, 2015) come the findings set out here.

Series [1] can be described thus: Cytotoxicity against bovine MDBK cells assessed as cell viability after 48 to 96 hrs by MTT assay. It counts as cell-based, Bos taurus. The note with it: cattle. A general note: Tetrazolium assays rely on reduction of a dye to a coloured formazan, in cell work by metabolically active cells.
For series [2], the system named is Mycobacterium tuberculosis. In words: Antimycobacterial activity against Mycobacterium tuberculosis H37Rv ATCC 25618. The class given is functional. In short, it runs like this:
(§1)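 Classical test-tube successive-dilution method in Youmans' modification of Proskauer and Beck liquid medium with 10% bovine serum. Inoculum came from 14-day cultures. DMSO stock was 10 mg/mL, diluted geometrically in medium. Tubes were incubated at 37 °C. Concentrations tested were 3.1, 6.2, 12.5, 25, 50 and 100 µg/ml. MIC is the minimum concentration inhibiting growth relative to compound-free tubes.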

Series [3] in a line: Cytotoxicity against BHK cells assessed as cell viability after 48 to 96 hrs by MTT assay. It counts as cell-based, Mesocricetus auratus. The note with it: hamster.
Series [4] deals with Vesicular stomatitis virus. In words: Antiviral activity against Vesicular stomatitis virus ATCC VR 1540 infected in African green monkey Vero 76 cells assessed as reduction of virus-plaque formation after 2 days by crystal violet staining. It counts as functional, organism-based. The note with it: ATCC VR 1540, Vero, 48 h.
Series [5] concerns Mycobacterium tuberculosis. Kind of series: Antimycobacterial activity against drug-sensitive Mycobacterium tuberculosis Spec. 192. It counts as functional. A digest of the protocol:
as §1

For series [6], the system named is Human immunodeficiency virus 1. In words: Antiviral activity against HIV1 3B infected in human MT4 cells assessed as protection against virus-induced cytopathogenicity by MTT assay. It counts as functional, organism-based. The note with it: Human immunodeficiency virus 1, 3B. For orientation: Protection from cytopathic effect is a common read-out in antiviral testing.

The nature of series [7]: Cytotoxicity against African green monkey Vero 76 cells assessed as cell viability after 48 to 96 hrs by crystal violet staining. It counts as cell-based. The note with it: chlorocebus sabaeus.
Series [8] deals with Escherichia coli. In words: Antimicrobial activity against Escherichia coli ATCC 10538 after 18 hrs by twofold serial microdilution method. The class given is functional, organism-based. On the technique in general: In broth dilution the organism is exposed to a series of concentrations in liquid medium.
The test system of series [9] is Escherichia coli. In words: Antimicrobial activity against Escherichia coli NCTC 8196 after 18 hrs by twofold serial microdilution method. The class given is functional, organism-based.
Another series deals with Human alphaherpesvirus 1. In words: Antiviral activity against Human herpesvirus 1 KOS ATCC VR-1493 infected in African green monkey Vero 76 cells assessed as reduction of virus-plaque formation after 3 days by crystal violet staining. The class given is functional, organism-based. The note with it: Human alphaherpesvirus 1, KOS ATCC VR1493, Vero, 72 h. A digest of the protocol:
(§2)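 Plaque reduction: Vero-76 at 2x10^5 cells/well grown to confluent monolayers, infected 2 h at 50–100 PFU/well; after removing unadsorbed virus, overlay of D-MEM, 1% inactivated FBS, 0.75% methylcellulose with or without serial compound dilutions; 3 days at 37°C, fixed and stained with crystal violet in 50% ethanol, plaques counted; EC50 by linear regression.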

In another series the test system is Vaccinia virus. Kind of series: Antiviral activity against Human Vaccinia virus ATCC VR-1549 infected in African green monkey Vero 76 cells assessed as reduction of virus-plaque formation after 3 days by crystal violet staining. The class given is functional, organism-based. The note with it: Orthopoxvirus vaccinia, ATCC VR-1549, Vero, 72 h.
Series [10] relates to Candida albicans. In words: Antimicrobial activity against Candida albicans ATCC 90028 after 24 hrs by twofold serial microdilution method. It counts as functional, organism-based.
The test system of the next series is Coxsackievirus B5. In words: Antiviral activity against Human coxsackievirus B5 ATCC VR-29 infected in African green monkey Vero 76 cells assessed as reduction of virus-plaque formation after 3 days by crystal violet staining. The class given is functional, organism-based. The note with it: Enterovirus B, ATCC VR-29, Vero, 72 h. In short, it runs like this: as §2

Series [11] relates to Pseudomonas aeruginosa. In words: Antimicrobial activity against Pseudomonas aeruginosa ATCC 15442 after 18 hrs by twofold serial microdilution method. The class given is functional, organism-based.
Series [12] relates to Pseudomonas aeruginosa. In words: Antimicrobial activity against Pseudomonas aeruginosa NCTC 6749 after 18 hrs by twofold serial microdilution method. The class given is functional, organism-based.
The test system of series [13] is Candida albicans. Kind of series: Antimicrobial activity against Candida albicans ATCC 10231 after 24 hrs by twofold serial microdilution method. It counts as functional, organism-based.
The test system of series [14] is Mammalian orthoreovirus 1. Kind of series: Antiviral activity against Reovirus type-1 ATCC VR-214 infected in BHK cells assessed as protection against virus-induced cytopathogenicity after 3 to 4 days by MTT assay. The class given is functional, cell-based. The note with it: Mammalian orthoreovirus 1, ATCC VR-214, BHK. In short, it runs like this: (§3)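 Cells seeded in 96-well plates (BHK 5x10^4, MDBK 3x10^4 cells/well), grown overnight to confluence, infected at m.o.i. 0.01 (BHK for Reo-1, MDBK for BVDV); serial compound dilutions in maintenance medium with 0.5% inactivated FBS added after 1 h; viability by MTT after 3–4 days at 37°C; EC50 for 50% protection by linear regression.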

Series [15] is described as follows: Cytotoxicity against human MT4 cells. The class given is cell-based.
Series [16] has as its system Bordetella bronchiseptica. Kind of series: Antimicrobial activity against Bordetella bronchiseptica ATCC 4617 after 18 hrs by twofold serial microdilution method. It counts as functional, organism-based.
The test system of the next series is Candida parapsilosis. In words: Antimicrobial activity against Candida parapsilosis ATCC 22019 after 24 hrs by twofold serial microdilution method. It counts as functional, organism-based.
Series [17] in a line: Antiviral activity against Bovine viral diarrhea virus 1-NADL ATCC VR-534 infected in MDBK cells assessed as protection against virus-induced cytopathogenicity after 3 to 4 days by MTT assay. It counts as functional, cell-based. The note with it: Bovine viral diarrhea virus isolates and strains, ATCC VR-534, MDBK. In short, it runs like this: as §3
The next series deals with Poliovirus 1. Kind of series: Antiviral activity against Poliovirus type 1 ATCC VR-1562 infected in African green monkey Vero 76 cells assessed as reduction of virus-plaque formation after 2 days by crystal violet staining. The class given is functional, organism-based. The note with it: Enterovirus C, ATCC VR-1562, Vero, 48 h.
Series [18] has as its system Pseudomonas aeruginosa. In words: Antimicrobial activity against Pseudomonas aeruginosa ATCC 27863 after 18 hrs by twofold serial microdilution method. The class given is functional, organism-based.
A further series deals with Yellow fever virus. Kind of series: Antiviral activity against Yellow fever virus 17D infected in BHK cells assessed as protection against virus-induced cytopathogenicity after 3 to 4 days by MTT assay. The class given is functional, cell-based.
The subject of series [19] is Escherichia coli. Kind of series: Antimicrobial activity against Escherichia coli ATCC 25922 after 18 hrs by twofold serial microdilution method. It counts as functional, organism-based.

In brackets after ≈: the same amount, converted by molar mass. Activity calls are given as the source filed them. The rule behind the calls is not given here.

As to `CCCCc1ccc(NC(=S)Nc2cccc(C(F)(F)F)c2)c(C)c1`, the CC50 (in general, the concentration at which the toxic effect on the cells reaches its halfway point) was found to be 10 µM in [1], 9 µM in [3], 18 µM in [7] and 43 µM in series [15]. For the same molecule, the MIC (as a rule, the least concentration at which growth counts as inhibited) in [2] is 50 µg/mL (≈ 136 µM); in [5] it was 100 µg/mL (≈ 273 µM). Moreover, the EC50 (usually the concentration needed to bring the measured effect to its halfway point) in series [4] is > 18 µM; in [6], > 43 µM; in the series with Human alphaherpesvirus 1, > 18 µM; with Vaccinia virus, > 18 µM; in the series with Coxsackievirus B5, > 18 µM; in [14], > 9 µM. In addition, the EC50 in [17] is > 10 µM; in the series with Poliovirus 1 it was > 18 µM; in the series on Yellow fever virus it was > 9 µM. Further, the outcome in the series on Escherichia coli [8], with Escherichia coli [9], in the series with Candida albicans [10], in the series on Pseudomonas aeruginosa [11], in the series with Pseudomonas aeruginosa [12] and in the series on Candida albicans [13] was inactive. Besides, the outcome (in [16]; in the series with Candida parapsilosis; with Pseudomonas aeruginosa [18]; in the series with Escherichia coli [19]) was inactive.
In the case of `CCCC[C@H]1CC[C@H](c2ccc(NC(=S)Nc3cccc(C(F)(F)F)c3)cc2)CC1`, the CC50 in series [1] came to 10 µM; in series [3], 9.5 µM; in series [7], 17 µM; in series [15], 22 µM. Besides, the EC50 in series [4] was > 17 µM; in [6], > 22 µM; in the series with Human alphaherpesvirus 1, > 17 µM; with Vaccinia virus, > 17 µM; in the series on Coxsackievirus B5, > 17 µM; in series [14] it was > 9.5 µM. In addition, the EC50 was > 10 µM in series [17], > 17 µM in the series with Poliovirus 1 and > 9.5 µM in the series with Yellow fever virus. Also, the outcome in the series on Escherichia coli [8], in the series on Escherichia coli [9], with Candida albicans [10], in the series on Pseudomonas aeruginosa [11], in the series with Pseudomonas aeruginosa [12] and in the series with Candida albicans [13] was inactive. In addition, the result (in series [16]; with Candida parapsilosis; in the series on Pseudomonas aeruginosa [18]; in the series with Escherichia coli [19]) was inactive.
With `CC(=O)NC(=S)Nc1cccc(C(F)(F)F)c1`, the CC50 in series [1], in series [3], in series [7] and in [15] was > 100 µM throughout. Moreover, the EC50 (in series [4]; in series [6]; in the series with Human alphaherpesvirus 1; with Vaccinia virus; in the series with Coxsackievirus B5; in [14]) was > 100 µM throughout. The EC50 (in series [17]; with Poliovirus 1; with Yellow fever virus) was > 100 µM in each case. The outcome in the series on Escherichia coli [8], in the series with Escherichia coli [9], in the series on Candida albicans [10], with Pseudomonas aeruginosa [11], with Pseudomonas aeruginosa [12] and with Candida albicans [13] was inactive. Also, the result (in [16]; in the series with Candida parapsilosis; in the series with Pseudomonas aeruginosa [18]; in the series with Escherichia coli [19]) was inactive.
Turning to `FC(F)(F)c1cccc(NC(S)=NCCN2CCOCC2)c1`, the CC50 in series [1], in series [3], in [7] and in series [15] was > 100 µM throughout. The EC50 (in [4]; in series [6]; in the series with Human alphaherpesvirus 1; in the series with Vaccinia virus; with Coxsackievirus B5; in series [14]) was > 100 µM each time. The EC50 (in [17]; in the series on Poliovirus 1; in the series on Yellow fever virus) was > 100 µM throughout. In addition, the outcome with Escherichia coli [8], with Escherichia coli [9], in the series with Candida albicans [10], with Pseudomonas aeruginosa [11], in the series on Pseudomonas aeruginosa [12] and in the series with Candida albicans [13] was inactive. For the same molecule, the outcome (in series [16]; with Candida parapsilosis; in the series with Pseudomonas aeruginosa [18]; in the series on Escherichia coli [19]) was inactive.
As for `FC(F)(F)c1cccc(NC(=S)NC2CCCCC2)c1`, the CC50 came to 48 µM in [1], 14 µM in series [3], 60 µM in series [7] and 45 µM in [15]. The MIC in [2] and in series [5] was > 100 µg/mL each time. Also, the EC50 in series [4] is > 60 µM; in series [6], > 45 µM; in the series on Human alphaherpesvirus 1 it was > 60 µM; with Vaccinia virus, > 60 µM; with Coxsackievirus B5 it was > 60 µM; in series [14], > 14 µM. Also, the EC50 is > 48 µM in [17], > 60 µM in the series with Poliovirus 1 and > 14 µM in the series on Yellow fever virus. The result in the series on Escherichia coli [8], with Escherichia coli [9], in the series on Candida albicans [10], in the series on Pseudomonas aeruginosa [11], in the series on Pseudomonas aeruginosa [12] and with Candida albicans [13] was inactive. The outcome (in [16]; in the series with Candida parapsilosis; with Pseudomonas aeruginosa [18]; with Escherichia coli [19]) was inactive.
Turning to `Cc1ccc(NC(=S)Nc2cccc(C(F)(F)F)c2)cc1Cl`, the CC50 amounted to 10 µM in series [1], 10 µM in [3], 20 µM in series [7] and 20 µM in [15]. In addition, the MIC in [2] and in series [5] was > 100 µg/mL in each case. Moreover, the EC50 was > 20 µM in series [4]; > 20 µM in series [6]; > 20 µM with Human alphaherpesvirus 1; > 20 µM with Vaccinia virus; > 20 µM in the series on Coxsackievirus B5; > 10 µM in series [14]. In addition, the EC50 was > 10 µM in series [17], > 20 µM with Poliovirus 1 and > 10 µM in the series on Yellow fever virus. Also, the outcome in the series with Escherichia coli [8], in the series on Escherichia coli [9], with Candida albicans [10], in the series on Pseudomonas aeruginosa [11], in the series with Pseudomonas aeruginosa [12] and in the series with Candida albicans [13] was inactive. The result (in series [16]; in the series with Candida parapsilosis; with Pseudomonas aeruginosa [18]; in the series on Escherichia coli [19]) was inactive.
